Most compounds without a hit are left out; they make up all but 1.9% or so of the library.
RAD52 anneal inh = RAD52 (human) annealing inhibition; 360,000 compounds, 0.46% hits; recombinant RAD52 DNA annealing, FRET fluorescence; inhibition, % at 18.7 µM; P43351;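 active = every replicate showing at least 50% inhibition; inconclusive = mean inhibition at least 50% but not in every replicate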
rRNA inh HTS = inhibitors of bacterial rRNA selective over humanized ribosomes. E. coli WT GFP vs humanized-ribosome RFP mutants, fluorescence, 24 h; stronger effect = lower value; DMSO median 0, no signal -100. GFP signal change (wild-type ribosome), % (concentration not given with the values). 350,000 compounds, 1.6% hits. AID 720706;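 active = significant combined selectivity score with lowered wild-type GFP, culture density cut under 30%, mutant RFP and density less affected; inactive = any of these conditions unmet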
RAD54 inh = inhibitors of human RAD54 branch migration; inhibition, % at 10.4 µM; RAD54 Holliday junction branch migration, FAM/BHQ fluorescence; 360,000 compounds, 0.14% hits; Q92698;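 active = mean normalized replicate activity at least 40 and at least half of replicates scoring 40 or more; inconclusive = only one of the two criteria met; inactive = mean below 40 and under half of replicates reaching 40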;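 note: 0% = median of neutral control wells and 100% = median of positive control wells; inhibitors cause a drop in the FAM fluorescence signal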
Target sequence (Q92698 whole entry, looked up): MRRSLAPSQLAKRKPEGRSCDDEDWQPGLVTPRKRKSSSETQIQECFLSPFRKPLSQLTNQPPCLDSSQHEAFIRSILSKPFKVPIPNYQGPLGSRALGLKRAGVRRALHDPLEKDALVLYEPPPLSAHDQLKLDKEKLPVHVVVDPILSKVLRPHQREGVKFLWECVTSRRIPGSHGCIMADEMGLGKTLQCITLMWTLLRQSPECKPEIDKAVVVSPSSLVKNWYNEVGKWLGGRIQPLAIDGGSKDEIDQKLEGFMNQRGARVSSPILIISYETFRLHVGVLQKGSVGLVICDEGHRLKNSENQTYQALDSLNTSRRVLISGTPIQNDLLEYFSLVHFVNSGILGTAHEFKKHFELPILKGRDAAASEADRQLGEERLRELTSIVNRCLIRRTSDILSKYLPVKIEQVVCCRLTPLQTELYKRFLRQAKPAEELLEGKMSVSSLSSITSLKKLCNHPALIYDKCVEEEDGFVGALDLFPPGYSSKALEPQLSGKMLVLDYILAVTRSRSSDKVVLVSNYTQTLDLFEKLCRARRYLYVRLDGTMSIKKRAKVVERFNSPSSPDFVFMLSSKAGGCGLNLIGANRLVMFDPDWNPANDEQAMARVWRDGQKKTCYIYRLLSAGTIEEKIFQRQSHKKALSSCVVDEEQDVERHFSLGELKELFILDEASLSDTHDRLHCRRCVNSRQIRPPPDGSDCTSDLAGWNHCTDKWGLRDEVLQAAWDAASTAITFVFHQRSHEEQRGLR
PglD DTNB = inhibitors of Campylobacter jejuni PglD acetyltransferase; inhibition, % at 12.5 µM; purified PglD enzyme, DTNB colorimetric CoA detection; 360,000 compounds, 0.098% hits; AID 602405; in the data active = inhibition above about 16%, passing the limit was not always enough; inconclusive = no clear call, values can overlap the other calls
Cneo AK release = causes C. neoformans cell lysis; adenylate kinase release luminescence, 4 h; normalised: neutral wells 0, clomiphene wells 100; lysis activity, % at 15 µM; 360,000 compounds, 0.2% hits; AID 651654;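 active = mean lysis activity across replicates of at least 80%, whatever share of replicates individually reach that level; inactive = mean lysis activity below 80%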
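Schedule: static 4 h at 37 °C with compound, 1 h detection; system: C. neoformans cells; benchmarks: Clomiphene as positive control; buffer or medium: fresh YPD medium; measure: luminescence rise reflecting yeast cell lysis; measured by: luminescent adenylate kinase detection reagent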
Rad54 DNA ctr = DNA binding artifact in Rad54 counter-screen. shares compounds with RAD54 inh. Acridine orange-DNA displacement, fluorescence polarization, 20 min. AC50, µM (highest dose often 35 µM), inactives show top-dose activity change, negative = DNA binding. 460 compounds, 8% hits. AID 651673;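 active = signal drop giving an AC50 within twice the top valid tested concentration of each sample, actives reach about 35 µM in these data; inactive = activity opposite to expected, plus the rest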;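 note: polarization loss reports compound binding to salmon sperm DNA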
* = called active by the depositor; i = inactive; ? = inconclusive; / = no result given.

SMILES | RAD52 anneal inh | rRNA inh HTS | RAD54 inh | PglD DTNB | Cneo AK release | Rad54 DNA ctr
CNC(=O)C1=C(C)Nc2nc3ccccc3n2C1c1ccc(F)cc1 (stereo not given) | -3 | 15 | 0 | -2 | 1 | /
Oc1ccccc1-c1nc(NCCN2CCOCC2)c2ccccc2n1 | / | / | ? | 2 | 6 | 10%
CCOC(=O)c1c(CN2CCCCC2)n(C)c2cc(Br)c(OC)cc12 | / | / | ? | -1 | -2 | -17%
COc1ccc(S(=O)(=O)N(C)C[C@H]2OCCCC[C@@H](C)Oc3ccc(NS(=O)(=O)c4cn(C)cn4)cc3C(=O)N([C@@H](C)CO)C[C@@H]2C)cc1 | 27 | -4 | 1 | 3 | -5 | /
CCOC(=O)c1c(C)n(C)c2ccc(OCC(O)CN3CCC(C)CC3)cc12 (stereo not given) | 26 | -3 | ? | -2 | 0 | -8%
CCCNC(=O)N1[C@@H]2Cn3c(cccc3=O)[C@H]1[C@@H](C(=O)N1CCC(Cc3ccccc3)CC1)[C@@H]2CO | -13 | -3 | 2 | -1 | 2 | /
CCN(CC)CCn1c2ccc(F)cc2c2nc(C)sc21 | / | / | ? | -5 | 2 | -5%
C[C@@H]1CN([C@H](C)CO)C(=O)c2cc(NC(=O)Cc3ccccc3)ccc2O[C@@H](C)CCCCO[C@H]1CN(C)C(=O)CCC(F)(F)F | -3 | -3 | -10 | 0 | 9 | /
Cc1ccc(-c2nc(NCCN3CCOCC3)c3ccccc3n2)cc1 | / | / | ? | -7 | 0 | -7%
O=C1CCCCN1CCC(=O)N1CCCC(N2CCN(c3cccc(Cl)c3)CC2)C1 (stereo not given) | -28 | 1 | 2 | -4 | 6 | /
COC(=O)C1=C(C)Nc2nc3ccccc3n2C1c1ccccc1F (stereo not given) | -15 | 15 | ? | -2 | 0 | -13%
CC(C)CC#Cc1ccc([C@@H]2[C@@H](CO)N3C(=O)CN(S(C)(=O)=O)C[C@@H]23)cc1 | / | 10 | / | / | / | /
COCCCNCCC(CCC(C)C)c1ccc2c(c1)OCO2 (stereo not given) | -9 | -13 | ? | 2 | 1 | 13%
C[C@@H]1CN([C@@H](C)CO)C(=O)c2cc(NS(=O)(=O)c3ccc(F)cc3)ccc2O[C@@H]1CN(C)Cc1ccncc1 | 5 | 1 | 11 | -2 | 0 | /
CCN1CCN(c2nc(N)c([N+](=O)[O-])c(Nc3cccc(C)c3)n2)CC1 | -17 | 9 | ? | -5 | 4 | -8%
Cc1ccc2c(c1)c1nc3ccccc3nc1n2CCN1CCOCC1 | / | / | 63* | -8 | 8 | 2%
COc1ccc(NC(=O)N(C)C[C@@H]2Oc3c(NC(=O)Nc4c(C)noc4C)cccc3C(=O)N([C@H](C)CO)C[C@H]2C)cc1 | -7 | 0 | -5 | 0 | -1 | /
COC(=O)Nc1nnc(COc2ccccc2)s1 | 4 | 1 | ? | -4 | -6 | 3%
Cc1ccc(Cn2c(SC3CCOC3=O)nc3ccccc3c2=O)cc1 (stereo not given) | / | / | -5 | 4 | 0 | /
Cc1c(O)c(CN(C)C)cc2c1oc(=O)c1ccccc12 | 26 | -14 | ? | 5 | 4 | 8%
OC[C@H]1[C@H](c2ccc(-c3ccc(F)cc3)cc2)[C@@H]2CN(Cc3cccnc3)CCCCN12 | -20 | -16 | 17 | 3 | 1 | /
O=S(=O)(c1ccc(-c2nnc(SCc3ccccc3)o2)cc1)N1CCCC1 | / | / | ? | 0 | 1 | 8%
CCOc1ccc(OCC)c(NC(=O)CSc2nc3ccccc3c(=O)n2C)c1 | / | / | -8 | -9 | 2 | /
COc1ccc2nc(-c3ccc(N)cc3)[nH]c2c1 | / | / | 77* | 7 | -8 | -5%
CCN1CCN(c2nn3c(=O)c4ccccc4nc3c3ccccc23)CC1 | / | / | 57* | 6 | 2 | i
SMILES | RAD52 anneal inh | rRNA inh HTS | RAD54 inh | PglD DTNB | Cneo AK release | Rad54 DNA ctr
CO[C@H](CN(C)Cc1ccc2c(c1)OCO2)[C@H](C)CN(C(=O)c1ccccc1)[C@H](C)CO | -12 | 3 | 2 | -2 | 0 | /
O=C(O)C(Cc1ccccc1)n1cccc1 (stereo not given) | / | / | -6 | 0 | -1 | /
O=C(CS(=O)(=O)c1ccccc1)Nc1ccc(Br)cn1 | / | / | ? | -4 | 13 | 8%
O=C(NN1CCOCC1)c1cc(-c2ccc(Cl)c(Cl)c2)nc2ccccc12 | / | / | ? | 0 | 0 | 7%
O=C(c1ccc(F)cc1)N1CC(=O)N2[C@H](CO)[C@H](c3ccc(C#CC4CC4)cc3)[C@H]2C1 | -2 | -4 | / | / | / | /
Cc1noc(C)c1S(=O)(=O)N(C)C[C@H]1Oc2ccc(NC(=O)Nc3ccc(C(F)(F)F)cc3)cc2C(=O)N([C@H](C)CO)C[C@@H]1C | / | -5 | / | / | / | /
CCCCCc1cc(=O)oc2c(C(CCN3CCCC3)c3ccc(N(C)C)cc3)c(OC)cc(OC)c12 (stereo not given) | 49 | -46 | -9 | -3 | 7 | /
COc1cc(OC)c2c(c1)OC(=O)CC2c1ccc(C)cc1 (stereo not given) | -34 | -22 | -1 | -1 | -4 | /
CCn1c(C)nc2cc(C(=O)N/N=C/c3ccc(OC)cc3)ccc21 | -10 | -4 | / | / | / | /
Cc1ccnc(Nc2nc(-c3sc(C)nc3C)cs2)c1 | -15 | -34* | ? | -5 | -13 | -4%
CC(C)NC(=O)Nc1ccc2c(c1)C(=O)N([C@@H](C)CO)C[C@@H](C)[C@H](CN(C)S(C)(=O)=O)OCCCC[C@@H](C)O2 | -1 | 5 | 2 | 7 | -4 | /
COc1cc(NCCCNC(C)C)c2nccc(C)c2c1 | 60* | 19 | 83* | -3 | 1 | -5%
O=C(OCc1nc2ccccc2s1)c1ccccc1O | -28 | -29 | / | / | / | /
CCN(CC)CC(=O)Nc1cc(N(C)C)nc2ccccc12 | 31 | 6 | 51* | -2 | 1 | -3%
Oc1ccc(Br)cc1-c1cc(-c2ccccc2)n[nH]1 | / | / | -2 | 1 | 0 | /
COc1ccc2c3c(n(C)c2c1)[C@@H](CO)N(Cc1ccccc1F)CC31CN(C(C)=O)C1 | -34 | -1 | / | / | / | /
CCS(=O)(=O)NCC[C@@H]1CC[C@@H](NC(=O)C2CCCCC2)[C@H](CO)O1 | / | 2 | / | / | / | /
C=CCN1C(=O)C(C)(C)Nc2ccccc21 | / | / | ? | -3 | 4 | -7%
COc1cc(OC)c(C(=O)/C=C/c2ccc(OCc3ccccc3)c(OC)c2)c(OC)c1 | 2 | 0 | -2 | -10 | 2 | /
N#Cc1cccc(-c2ccc(C3[C@@H]4CN(C(=O)C5CC5)C[C@H]3N4)cc2)c1 (stereo not given in full) | 0 | 0 | / | / | / | /
CN1CCN(c2nc(-c3cccnc3)nc3ccccc23)CC1 | -4 | -8 | 57* | 2 | 0 | -20%
Cc1ccc2nc3c(cc(C(=O)NCCN4CCOCC4)c(=N)n3CCCN3CCOCC3)c(=O)n2c1 | / | / | 66* | -5 | 0 | -15%
Oc1cccc2ccc(Nc3ccccn3)nc12 | / | / | 94* | 5 | -3 | -9%
NC(=O)C1CCN(c2nc(-c3cccnc3)cs2)CC1 | 11 | 2 | 60* | -2 | 3 | 14%
Cc1cc2ccc3ccccc3c2cc1CN(C)C | 42 | -15 | 52* | 0 | -2 | -14%

From PubChem BioAssay
